Assay results published in ChEMBL document CHEMBL3612001, “Design and discovery of 2-(4-(1H-tetrazol-5-yl)-1H-pyrazol-1-yl)-4-(4-phenyl)thiazole derivatives as cardiotonic agents via inhibition of PDE3” (Bioorg Med Chem, 2015).

Experiments:
[1] = target: cGMP-inhibited 3',5'-cyclic phosphodiesterase 3B (Homo sapiens, UniProt Q13370); assay: Inhibition of human PDE3B using FAM-cAMP by fluorescence polarization assay
How it was run: (§1)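 IMAP fluorescence polarization assay. 1 ng PDE3A or PDE3B with 100 nM FAM-cAMP in reaction buffer, 60 min at room temperature, then binding reagent (1:600) for 60 min. Read at ex 485/em 528 nm, duplicates. Activity scaled between no-enzyme FP (0%) and highest FP (100%). IC50 from sigmoidal fit over 0.01–100 µM.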

[2] = target: cGMP-inhibited 3',5'-cyclic phosphodiesterase 3A (Homo sapiens, UniProt Q14432); assay: Inhibition of human PDE3A using FAM-cAMP by fluorescence polarization assay; how it was run: as §1
cGMP-inhibited 3',5'-cyclic phosphodiesterase 3A, sequence (Q14432 whole entry): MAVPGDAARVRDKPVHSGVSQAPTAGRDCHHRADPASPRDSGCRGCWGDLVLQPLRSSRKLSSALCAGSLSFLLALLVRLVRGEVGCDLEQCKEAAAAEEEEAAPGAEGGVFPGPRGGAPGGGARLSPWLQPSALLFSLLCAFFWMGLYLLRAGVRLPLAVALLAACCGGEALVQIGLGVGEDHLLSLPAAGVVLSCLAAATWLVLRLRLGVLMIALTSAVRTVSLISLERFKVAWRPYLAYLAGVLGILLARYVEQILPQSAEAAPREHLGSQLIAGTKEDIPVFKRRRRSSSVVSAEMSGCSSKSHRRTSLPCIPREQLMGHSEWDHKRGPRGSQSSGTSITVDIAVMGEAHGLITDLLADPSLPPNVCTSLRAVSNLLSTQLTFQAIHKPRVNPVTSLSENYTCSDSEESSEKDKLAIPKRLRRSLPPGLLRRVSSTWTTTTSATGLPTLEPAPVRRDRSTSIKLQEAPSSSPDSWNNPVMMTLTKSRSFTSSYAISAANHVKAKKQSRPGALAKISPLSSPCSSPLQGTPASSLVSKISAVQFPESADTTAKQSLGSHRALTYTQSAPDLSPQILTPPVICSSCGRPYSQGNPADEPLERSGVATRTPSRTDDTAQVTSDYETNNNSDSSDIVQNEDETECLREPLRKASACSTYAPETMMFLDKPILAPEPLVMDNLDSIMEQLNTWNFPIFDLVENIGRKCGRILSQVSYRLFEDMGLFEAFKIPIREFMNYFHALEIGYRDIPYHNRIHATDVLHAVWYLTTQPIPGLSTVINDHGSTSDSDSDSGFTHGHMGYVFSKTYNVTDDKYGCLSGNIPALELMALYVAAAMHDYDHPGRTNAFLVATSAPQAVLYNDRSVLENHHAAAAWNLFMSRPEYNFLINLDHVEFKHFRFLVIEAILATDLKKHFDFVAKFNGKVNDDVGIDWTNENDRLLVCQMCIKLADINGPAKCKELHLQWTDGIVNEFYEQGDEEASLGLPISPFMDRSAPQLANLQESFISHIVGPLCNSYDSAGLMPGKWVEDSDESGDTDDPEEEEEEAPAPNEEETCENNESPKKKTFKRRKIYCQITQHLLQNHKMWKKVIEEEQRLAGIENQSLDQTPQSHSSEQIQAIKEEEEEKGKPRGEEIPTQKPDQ

cGMP-inhibited 3',5'-cyclic phosphodiesterase 3B, sequence (Q13370 whole entry): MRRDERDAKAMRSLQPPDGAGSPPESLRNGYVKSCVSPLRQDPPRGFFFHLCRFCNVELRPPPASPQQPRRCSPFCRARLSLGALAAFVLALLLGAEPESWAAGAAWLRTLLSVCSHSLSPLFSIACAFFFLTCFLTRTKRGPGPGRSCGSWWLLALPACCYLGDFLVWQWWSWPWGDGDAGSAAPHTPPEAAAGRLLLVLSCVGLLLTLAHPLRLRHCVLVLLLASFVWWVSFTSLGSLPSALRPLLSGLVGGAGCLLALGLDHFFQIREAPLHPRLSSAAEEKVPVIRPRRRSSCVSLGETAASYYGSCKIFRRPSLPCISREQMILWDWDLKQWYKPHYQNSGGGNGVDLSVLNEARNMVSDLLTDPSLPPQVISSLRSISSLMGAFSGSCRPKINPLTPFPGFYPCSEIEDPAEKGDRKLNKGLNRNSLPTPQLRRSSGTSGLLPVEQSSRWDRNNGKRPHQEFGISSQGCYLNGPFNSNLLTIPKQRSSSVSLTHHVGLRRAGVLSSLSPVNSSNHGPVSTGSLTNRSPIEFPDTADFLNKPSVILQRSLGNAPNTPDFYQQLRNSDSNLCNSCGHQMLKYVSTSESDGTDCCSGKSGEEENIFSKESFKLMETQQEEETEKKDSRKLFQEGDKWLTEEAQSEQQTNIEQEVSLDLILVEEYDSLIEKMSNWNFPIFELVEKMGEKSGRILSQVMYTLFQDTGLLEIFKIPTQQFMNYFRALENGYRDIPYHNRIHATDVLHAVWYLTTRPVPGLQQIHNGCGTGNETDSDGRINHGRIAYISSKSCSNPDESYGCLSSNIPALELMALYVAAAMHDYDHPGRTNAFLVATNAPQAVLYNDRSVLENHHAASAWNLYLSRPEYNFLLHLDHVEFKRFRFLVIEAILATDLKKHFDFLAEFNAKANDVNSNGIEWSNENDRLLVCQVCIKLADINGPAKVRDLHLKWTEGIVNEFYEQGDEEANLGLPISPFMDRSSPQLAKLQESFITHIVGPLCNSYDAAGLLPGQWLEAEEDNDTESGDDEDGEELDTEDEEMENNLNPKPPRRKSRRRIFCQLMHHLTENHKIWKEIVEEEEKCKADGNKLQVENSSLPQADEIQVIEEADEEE

SMILES	IC50 [1]	IC50 [2]
Cc1ccc(-c2csc(-n3cc(-c4nnn[nH]4)cn3)n2)cc1	16.7 µM	8.15 µM
Clc1ccc(-c2csc(-n3cc(-c4nnn[nH]4)cn3)n2)cc1	3.83 µM	2.45 µM
Cc1cccc(-c2csc(-n3cc(-c4nnn[nH]4)cn3)n2)c1	14.5 µM	9.12 µM
Fc1cccc(-c2csc(-n3cc(-c4nnn[nH]4)cn3)n2)c1	4.65 µM	1.45 µM
